Experimental data collected from several papers.
Compare with care: the assays were run in different laboratories.
Target: Serine/threonine-protein kinase 3 (STK3, Homo sapiens, UniProt Q13188)
Residues used in one study (Q13188 1-491): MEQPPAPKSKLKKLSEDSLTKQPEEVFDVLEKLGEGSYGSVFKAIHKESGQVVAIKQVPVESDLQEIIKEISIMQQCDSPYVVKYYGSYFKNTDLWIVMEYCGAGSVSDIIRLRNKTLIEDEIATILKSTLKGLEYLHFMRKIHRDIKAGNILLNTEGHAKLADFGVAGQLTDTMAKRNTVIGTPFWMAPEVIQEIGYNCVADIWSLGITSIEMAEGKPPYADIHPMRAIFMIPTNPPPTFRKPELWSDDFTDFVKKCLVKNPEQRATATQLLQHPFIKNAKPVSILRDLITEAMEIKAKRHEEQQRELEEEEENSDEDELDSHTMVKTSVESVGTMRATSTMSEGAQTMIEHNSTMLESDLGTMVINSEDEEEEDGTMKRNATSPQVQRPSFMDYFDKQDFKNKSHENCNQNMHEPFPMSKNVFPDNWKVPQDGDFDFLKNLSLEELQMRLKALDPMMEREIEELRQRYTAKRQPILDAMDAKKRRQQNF

Cc1cc(O)c(-c2ccc([C@@H](C)CN(C)C)cc2)c2c1[nH]c(=O)c1sccc12  inhibition (enzyme activity; inhibitor; 0.1 µM): 9.39%
CC#CC(=O)N1CCC[C@H]1c1nc(-c2ccc(C(=O)Nc3ccccn3)cc2)c2c(N)nccn12  inhibition (enzyme activity; inhibitor; 1 µM): 19%
COc1ccc2oc(-c3ccc4nc(N)oc4c3)c/c(=N\c3ccccc3NC(=O)CCN)c2c1  remaining binding (binding; 1 µM): 79%
C#Cc1cc(-c2cc(Nc3nc(N[C@@H](C)c4ccc(F)cn4)ncc3Cl)n[nH]2)ccc1C=O  inhibition (enzyme activity; inhibitor; 0.2 µM): 29.9%
Cc1ccc(NC(=O)c2ccnc(C(F)(F)F)c2)cc1-c1cc(OCCO)nc(N2CCOCC2)c1  remaining binding (binding; 1 µM): 79%
CC(C)S(=O)(=O)c1ccc2nccc(Nc3ccc4sc(C5CCCC5)nc4c3)c2c1  activity vs control (enzyme activity; inhibitor; 1 µM): 103%
CO[C@@H]1[C@H](N(C)C(=O)c2ccccc2)C[C@H]2O[C@]1(C)n1c3ccccc3c3c4c(c5c6ccccc6n2c5c31)C(=O)NC4  inhibition (enzyme activity; inhibitor; 1 µM): 100%
CCCCC(=O)Nc1ccc(-c2ccc3ncn(CCC)c(=O)c3c2)cn1  remaining binding (binding; competition with immobilised ligand; 0.5 µM): 73%
CN1CCN(C(=O)c2ccc(NC(=O)Nc3ccc(N(C)c4ccnc(Nc5ccc(CS(C)(=O)=O)cc5)n4)cc3)cc2)CC1  remaining binding (binding; 1 µM): 16%
